Laboratory results from article PMC10466730 (Cancer cell, 2023).

Assays:
CK1α = CK1α (Homo sapiens, UniProt P48729+Q96SW2); experiment: Western blot of CK1α in MOLM-13 cells; type: cell-based; details: MOLM-13
How it was run: (§1)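 MOLM-13 cells (1 × 10⁶) were treated 24 h with test compound diluted from DMSO stocks. Cells were pelleted, washed with PBS, lysed in Laemmli buffer by vortexing for 10 min, and boiled at 95 °C for 5 min. Lysates were resolved on 4–15% gradient SDS-PAGE, transferred to PVDF and immunoblotted with target-specific antibodies.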

MOLM-13 cells = experiment: Viability assay in MOLM-13 cells; type: cell-based, human; details: MOLM-13, 72 h, unlike lenalidomide, Figure 1E
How it was run: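 Human AML cell lines were plated at 10,000 cells per well with increasing test compound up to 100 μM for 72 h at 37 °C, 5% CO₂. CellTiter-Glo was added 1:1 for 15 min at room temperature and luminescence was read; MTT was used as an alternative read-out. Percent viability was fitted by non-linear regression to give IC50. Three independent experiments, triplicates.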

IKZF2 = IKZF2 (Homo sapiens, UniProt Q96SW2+Q9UKS7); experiment: Western blot of IKZF2 in MOLM-13 cells; type: cell-based; details: MOLM-13, 24 h
How it was run: as §1

Chain of IKZF2 (Q9UKS7 whole entry): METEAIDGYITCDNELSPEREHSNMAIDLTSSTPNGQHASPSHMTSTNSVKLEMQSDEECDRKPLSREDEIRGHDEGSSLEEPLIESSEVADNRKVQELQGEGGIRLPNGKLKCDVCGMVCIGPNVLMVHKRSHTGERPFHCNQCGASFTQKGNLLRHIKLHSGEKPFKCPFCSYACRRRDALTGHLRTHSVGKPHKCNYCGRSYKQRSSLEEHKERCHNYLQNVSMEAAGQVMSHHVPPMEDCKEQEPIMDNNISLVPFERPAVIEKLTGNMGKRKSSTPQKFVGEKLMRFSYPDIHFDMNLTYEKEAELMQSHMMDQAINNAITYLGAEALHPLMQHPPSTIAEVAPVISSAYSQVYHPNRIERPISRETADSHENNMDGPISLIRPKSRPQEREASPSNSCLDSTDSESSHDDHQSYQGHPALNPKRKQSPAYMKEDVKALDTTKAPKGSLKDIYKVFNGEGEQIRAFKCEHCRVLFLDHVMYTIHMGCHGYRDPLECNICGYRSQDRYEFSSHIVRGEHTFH
Chain of IKZF2 (Q96SW2 whole entry): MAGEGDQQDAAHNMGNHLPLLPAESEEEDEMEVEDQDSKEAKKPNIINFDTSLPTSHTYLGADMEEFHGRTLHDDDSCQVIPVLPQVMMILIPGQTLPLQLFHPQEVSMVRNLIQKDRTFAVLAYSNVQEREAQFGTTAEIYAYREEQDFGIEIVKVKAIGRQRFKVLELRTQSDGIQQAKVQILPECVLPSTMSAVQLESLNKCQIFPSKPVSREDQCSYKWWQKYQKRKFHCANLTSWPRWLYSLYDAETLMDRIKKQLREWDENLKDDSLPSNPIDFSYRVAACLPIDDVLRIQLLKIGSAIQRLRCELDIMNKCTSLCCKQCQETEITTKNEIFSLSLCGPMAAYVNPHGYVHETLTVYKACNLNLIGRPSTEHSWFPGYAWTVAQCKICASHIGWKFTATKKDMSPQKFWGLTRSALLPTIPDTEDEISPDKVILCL
Chain of IKZF2 (Q16531 whole entry partner): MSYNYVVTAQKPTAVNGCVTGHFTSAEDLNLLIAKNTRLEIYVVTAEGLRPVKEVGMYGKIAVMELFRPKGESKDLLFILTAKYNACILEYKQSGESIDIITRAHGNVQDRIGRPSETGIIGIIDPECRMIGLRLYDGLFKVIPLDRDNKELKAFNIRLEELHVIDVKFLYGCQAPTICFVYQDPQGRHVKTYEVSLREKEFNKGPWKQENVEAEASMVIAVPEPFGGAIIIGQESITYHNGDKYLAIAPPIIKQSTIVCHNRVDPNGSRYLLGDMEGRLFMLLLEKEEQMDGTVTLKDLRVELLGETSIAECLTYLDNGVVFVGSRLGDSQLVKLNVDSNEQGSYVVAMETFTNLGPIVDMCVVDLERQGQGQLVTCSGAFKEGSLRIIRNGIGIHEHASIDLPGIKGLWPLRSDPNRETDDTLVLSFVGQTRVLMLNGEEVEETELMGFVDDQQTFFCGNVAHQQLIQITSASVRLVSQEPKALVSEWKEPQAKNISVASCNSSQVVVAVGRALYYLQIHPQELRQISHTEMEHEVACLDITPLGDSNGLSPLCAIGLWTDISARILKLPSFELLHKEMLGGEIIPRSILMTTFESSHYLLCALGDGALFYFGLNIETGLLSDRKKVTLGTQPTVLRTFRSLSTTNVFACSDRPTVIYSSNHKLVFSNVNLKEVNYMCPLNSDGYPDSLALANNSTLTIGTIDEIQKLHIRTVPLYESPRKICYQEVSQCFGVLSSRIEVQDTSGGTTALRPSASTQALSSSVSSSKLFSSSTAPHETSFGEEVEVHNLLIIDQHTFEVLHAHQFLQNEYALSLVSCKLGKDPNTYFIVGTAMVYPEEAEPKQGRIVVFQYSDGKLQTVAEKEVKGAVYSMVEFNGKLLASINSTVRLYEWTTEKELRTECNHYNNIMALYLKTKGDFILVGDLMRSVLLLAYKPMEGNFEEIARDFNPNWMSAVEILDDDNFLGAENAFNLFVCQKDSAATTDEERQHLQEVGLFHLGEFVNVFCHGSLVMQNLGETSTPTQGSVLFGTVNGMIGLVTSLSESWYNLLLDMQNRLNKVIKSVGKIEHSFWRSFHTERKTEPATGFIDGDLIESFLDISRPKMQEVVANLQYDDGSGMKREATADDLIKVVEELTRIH
Chain of CK1α (P48729 whole entry): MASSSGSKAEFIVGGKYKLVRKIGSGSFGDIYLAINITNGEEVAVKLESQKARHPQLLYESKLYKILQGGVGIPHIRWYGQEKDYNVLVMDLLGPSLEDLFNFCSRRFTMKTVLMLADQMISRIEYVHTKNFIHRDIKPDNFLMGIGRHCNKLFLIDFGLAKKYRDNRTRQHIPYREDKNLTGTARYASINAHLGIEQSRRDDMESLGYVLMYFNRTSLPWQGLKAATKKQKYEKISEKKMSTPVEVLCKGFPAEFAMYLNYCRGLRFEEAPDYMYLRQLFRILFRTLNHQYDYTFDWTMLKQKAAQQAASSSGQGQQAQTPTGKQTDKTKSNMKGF
Chain of CK1α (Q96SW2 whole entry): as the sequence (Q96SW2 whole entry) above
Chain of CK1α (Q16531 whole entry partner): as the sequence (Q16531 whole entry partner) above

Row | SMILES | CK1α degradation (Western blot) (CK1α) | cellular growth inhibition (MOLM-13 cells) | IKZF2 degradation (Western blot) (IKZF2)
1 | COc1ccc2cc(CNc3ccc4c(c3)CN(C3CCC(=O)NC3=O)C4=O)ccc2c1 (centres unmarked) [CH2-DEG-35, 3-(5-(((6-methoxynaphthalen-2-yl)methyl)amino)-1-oxoisoindolin-2-yl)piperidine-2,6-dione] | but not CH2-DEG-35 efficiently degraded | – | –
2 | O=C1CCC(N2Cc3cc(NC(=O)c4ccc5ccccc5c4)ccc3C2=O)C(=O)N1 (centres unmarked) [DEG-9, N-(2-(2,6-dioxopiperidin-3-yl)-1-oxoisoindolin-5-yl)-2-naphthamide] | – | inhibited cellular growth | dose-dependent degradation
3 | COc1ccc2cc(C(=O)Nc3ccc4c(c3)CN(C3CCC(=O)N(C)C3=O)C4=O)ccc2c1 (centres unmarked) [Me-DEG-35, 6-methoxy-N-(2-(1-methyl-2,6-dioxopiperidin-3-yl)-1-oxoisoindolin-5-yl)-2-naphthamide] | rescued IKZF2 and CK1α degradation | – | rescued IKZF2 and CK1α degradation
